The target of data set [1] is T1, CYP3A4 (Homo sapiens, UniProt P08684). Nature of the data set: Ratio of IC50 for human CYP3A4 without preincubation to IC50 for human CYP3A4 preincubated for 30 mins. Conditions: read-out: Ratio IC50. In a few lines: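 Human liver microsomes (0.25 mg/mL) were preincubated 0 or 30 min at 37 °C with compound (0.03–200 µM) and 1 mM NADPH in 125 mM phosphate buffer. Testosterone (500 µM) was then added for 15 min at 37 °C. Reactions were quenched with acetonitrile and 6β-hydroxytestosterone was measured by HPLC-MS/MS. IC50s were determined under each condition, and the shift is the ratio of the 0-min to the 30-min IC50.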
T1 sequence (P08684 whole entry): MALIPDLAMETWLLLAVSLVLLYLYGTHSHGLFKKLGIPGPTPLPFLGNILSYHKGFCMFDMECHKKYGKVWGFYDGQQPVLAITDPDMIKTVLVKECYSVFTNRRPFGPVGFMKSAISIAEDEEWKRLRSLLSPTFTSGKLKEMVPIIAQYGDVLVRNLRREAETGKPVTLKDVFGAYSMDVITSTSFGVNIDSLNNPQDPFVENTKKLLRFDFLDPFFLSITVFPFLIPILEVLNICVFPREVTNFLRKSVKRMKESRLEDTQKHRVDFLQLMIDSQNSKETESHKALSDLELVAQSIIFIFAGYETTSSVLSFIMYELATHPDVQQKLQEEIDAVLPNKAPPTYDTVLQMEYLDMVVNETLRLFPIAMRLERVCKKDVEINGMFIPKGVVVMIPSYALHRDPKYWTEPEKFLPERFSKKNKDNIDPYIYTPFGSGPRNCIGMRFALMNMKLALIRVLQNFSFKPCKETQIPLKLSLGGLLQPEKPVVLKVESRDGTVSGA

The test system of data set [2] is Rattus norvegicus. The experiment in a line: Antihypertensive activity in double transgenic rat hypertensive model assessed as reduction in blood pressure at 3 mg/kg, po. In kind it is functional.
Data set [3] has as its system Rattus norvegicus. The experiment in a line: Antihypertensive activity in double transgenic rat hypertensive model assessed as time required to reduce blood pressure at 3 mg/kg, po. In kind it is functional.
Data set [4] can be described thus: Metabolic stability in human liver microsome assessed as compound remaining at 50 uM after 1 hr. In kind it is ADME. Conditions: liver microsomes, read-out: Stability. Background: Liver microsomes are vesicles of endoplasmic reticulum, rich in cytochrome P450 enzymes.
Data set [5] has as its system Rattus norvegicus. The experiment in a line: Antihypertensive activity in double transgenic rat hypertensive model assessed as reduction in blood pressure at 1 mg/kg, po. In kind it is functional.
A short description of data set [6]: Clearance in Beagle dog at 3 mg/kg, po. In kind it is ADME, organism-based, Canis lupus familiaris. Details: dose 3 mg/kg, route oral. Conditions: in vivo.
The target of data set [7] is T2, Renin (Homo sapiens, UniProt P00797).
T2 sequence (P00797 whole entry): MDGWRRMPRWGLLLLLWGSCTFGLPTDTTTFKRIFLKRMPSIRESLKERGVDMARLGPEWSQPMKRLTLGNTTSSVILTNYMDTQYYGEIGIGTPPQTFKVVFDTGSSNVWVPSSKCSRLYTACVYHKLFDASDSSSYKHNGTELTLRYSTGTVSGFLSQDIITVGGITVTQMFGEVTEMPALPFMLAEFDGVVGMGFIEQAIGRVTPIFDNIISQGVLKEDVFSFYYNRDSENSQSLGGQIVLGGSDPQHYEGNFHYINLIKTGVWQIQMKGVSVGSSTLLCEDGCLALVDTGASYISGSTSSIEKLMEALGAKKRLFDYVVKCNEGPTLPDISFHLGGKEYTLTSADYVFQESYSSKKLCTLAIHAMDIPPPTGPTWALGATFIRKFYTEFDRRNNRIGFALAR
Nature of the data set: Inhibition of human recombinant renin in presence of plasma by immunoassay. The class given is cell-free. In a few lines:
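Pooled frozen human citrate plasma was spiked with recombinant human renin (150 pg/mL final). Compounds at various concentrations in DMSO were added to a 7:1 mix of plasma and anti-AngI trapping antibody (final antiserum 1:50,000) in Tris/EDTA pH 7.2, then incubated 2 h at 37 °C. AngI was read by immunoassay and IC50 fitted. Values are the mean of at least two replicates.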

For data set [8], the target named is T3, Cytochrome P450 3A4 (Homo sapiens, UniProt P08684). Nature of the data set: (§1) Inhibition of CYP3A4 in human liver microsome. The class given is ADME, microsomes. In a few lines: (§2)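 Human liver microsomes (0.25 mg/mL) pre-incubated 0 or 30 min at 37 °C with test compound (0.03–200 µM range as printed) and 1 mM NADPH in 125 mM phosphate buffer. Testosterone (500uM) then added as CYP3A substrate, 15 min further at 37 °C. Quenched with acetonitrile, centrifuged, and 6b-hydroxytestosterone formation read by HPLC-MS/MS. IC50 averaged over at least two replicates.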
T3 sequence (P08684 whole entry): as the sequence (P08684 whole entry) above

Data set [9] deals with T1, CYP3A4. The data set is described as §1. The class given is ADME, microsomes. Conditions: human, liver microsomes. In a few lines: as §2
Data set [10] in a line: Half life in Beagle dog at 3 mg/kg, po. In kind it is ADME, organism-based, Canis lupus familiaris. Details: dose 3 mg/kg, route oral. Conditions: in vivo.
The test system of the next data set is Canis familiaris. The experiment in a line: Volume of distribution at steady state in Beagle dog at 3 mg/kg, po. In kind it is ADME, organism-based, Canis lupus familiaris. Details: dose 3 mg/kg, route oral. Conditions: in vivo.
The target in data set [11] is T1, CYP3A4. The experiment in a line: Inhibition of CYP3A4 in human liver microsome at 3 uM. In kind it is ADME. Conditions: liver microsomes.
Data set [12] in a line: Oral bioavailability in Beagle dog at 3 mg/kg. Conditions: in vivo. In kind it is ADME, organism-based, Canis lupus familiaris.
Data set [13] in a line: Half life in Sprague-Dawley rat at 30 mg/kg, po. Details: dose 30 mg/kg, route oral. Conditions: in vivo. The class given is ADME, organism-based.
The nature of data set [14]: Oral bioavailability in Sprague-Dawley rat at 30 mg/kg. The class given is ADME, organism-based. Conditions: in vivo.
The target in data set [15] is T2, Renin. Nature of the data set: Inhibition of human recombinant renin in presence of pH 7.4 buffer. In a few lines: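 Recombinant human renin (3 pg/µL) in PBS pH 7.4 with 1 mM EDTA and 0.1% BSA, premixed with human tetradecapeptide (1–14) substrate and hydroxyquinoline sulfate. Compounds were diluted in DMSO and added, then incubated 3 h at 37 °C. AngI accumulation was measured by immunoassay. % inhibition was computed for each concentration and IC50 obtained by curve fitting. Values are the mean of at least two replicates.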

Data set [16] deals with Rattus norvegicus. Nature of the data set: Antihypertensive activity in double transgenic rat hypertensive model assessed as time required to reduce blood pressure at 1 mg/kg, po. The class given is functional.
Data set [17] concerns the target T3, Cytochrome P450 3A4. The experiment in a line: Inhibition of CYP3A4 in human liver microsome preincubated for 30 mins. The class given is ADME, microsomes. In a few lines:
as §2

Data set [18] can be described thus: Intrinsic clearance in human liver microsome. In kind it is ADME. Conditions: liver microsomes. In a few lines: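 Compound (1 µM) was incubated at 37 °C with human liver microsomes (1 mg/mL) and an NADPH regenerating system in 125 mM phosphate buffer. Samples were quenched with acetonitrile at 2, 5, 10, 20, 45 and 75 min and parent loss was followed by HPLC-MS/MS. CLint was calculated from the initial elimination rate constant.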

The test system of data set [19] is Rattus norvegicus. The experiment in a line: Volume of distribution at steady state in Sprague-Dawley rat at 30 mg/kg, po. In kind it is ADME, organism-based. Further details: dose 30 mg/kg, route oral. Conditions: in vivo.
Data set [20] in a line: Clearance in Sprague-Dawley rat at 30 mg/kg, po. The class given is ADME, organism-based. Further details: dose 30 mg/kg, route oral. Conditions: in vivo.
Data set [21] is described as follows: Metabolic stability in human liver microsome assessed as compound remaining at 20 uM after 1 hr. In kind it is ADME. Conditions: liver microsomes, read-out: Stability.

As for `Cc1cc(Cl)c(OCCOc2ccc(C[C@H](CN)C(=O)N(Cc3cc(CCS(C)(=O)=O)ccc3Cl)C3CC3)cc2)c(Cl)c1`, the IC50 shift on CYP3A4 [1] is 50.
Still for that read-out and setting: the same measure for `COCCc1ccc(Cl)c(CN(C[C@@H](CN)Cc2ccc(OCCOc3c(Cl)cc(C)cc3Cl)cc2)C2CC2)c1`: 5.8.
Same read-out and setting: the same measure for `COCCCc1cc(CN(C(=O)[C@@H](CN)Cc2ccc(OCCOc3c(Cl)cc(C)cc3Cl)cc2)C2CC2)cc(OCCOC)c1`: 1.5.
Regarding `Cc1cc(Cl)c(OCCOc2ccc(C[C@H](CN)C(=O)N(Cc3cc(CCCC#N)ccc3Cl)C3CC3)cc2)c(Cl)c1`, the IC50 shift on CYP3A4 [1] was 120. Besides, the Activity with Rattus norvegicus [2] stood at 27 mmHg. The Time in the data set on Rattus norvegicus [3] was determined as 48 h.
On to `COCCc1ccc(Cl)c(CN(C(=O)CCc2ccc(OCCOc3c(Cl)cc(C)cc3Cl)cc2)C2CC2)c1`, for which the IC50 shift on CYP3A4 [1] amounted to 40.
Consider `COCCc1ccc(Cl)c(CN(C(=O)[C@@H](CN)Cc2ccc(CCOc3c(Cl)cc(C)cc3Cl)cc2)C2CC2)c1`, for which the IC50 shift at CYP3A4 [1] amounted to 60.
The same measure, in the same setting: the same measure for `COCCc1ccc(Cl)c(C[C@H](C[C@@H](CN)Cc2ccc(OCCOc3c(Cl)cc(C)cc3Cl)cc2)C2CC2)c1`: 3.5.
Consider `COCCCc1ccc(Cl)c(CN(C(=O)[C@@H](CN)Cc2ccc(OCCOc3c(Cl)cc(C)cc3Cl)cc2)C2CC2)c1`, for which the remaining at 1 h, 50 µM in [4] stood at 98%. Also, the IC50 shift on CYP3A4 [1] is 110. Further, the Activity in the data set with Rattus norvegicus [5] turned out to be 13 mmHg. Besides, the CL/F (in general, the apparent clearance, not corrected for the fraction that reaches the circulation) in [6] stood at 16 mL/min/kg; in [20] it was 35 mL/min/kg. Besides, the IC50 (in general, the concentration needed to halve the response being measured) at Renin [7] worked out at 2.4 nM; on Cytochrome P450 3A4 [8], 14000 nM; at Renin [15] it was 0.09 nM; against Cytochrome P450 3A4 [17] it was 120 nM. In addition, affinity on Cytochrome P450 3A4 [8] was put at a Ki of 3200 nM. For the same compound, the kinact (commonly the maximal first-order rate at which the target is inactivated) at CYP3A4 [9] was 0.00157 s⁻¹. Besides, the half-life (in general, the time needed for the level to fall by half in the phase considered) in data set [10] is 17 h; in data set [13] it was 6 h. Also, the Vdss was 8.4 L/kg with Canis familiaris and 12 L/kg in the data set with Rattus norvegicus [19]. At 3 µM the inhibition at CYP3A4 [11] was 7%. In addition, the bioavailability (usually dose-corrected exposure relative to a reference, in per cent) in data set [12] is 32%; in data set [14], 41%. Also, the Time with Rattus norvegicus [16] was found to be 24 h. Further, in data set [18], the CLint scaled (usually a measure of how fast metabolising enzymes remove a compound, apart from limits set by blood flow) turned out to be 15 mL/min/kg. The remaining at 1 h, 20 µM in data set [21] came to 94%.
As to `COCCc1ccc(Cl)c(CN(C(=O)[C@H](Cc2ccc(OCCOc3c(Cl)cc(C)cc3Cl)cc2)[C@H](C)N)C2CC2)c1`, the IC50 shift on CYP3A4 [1] was 60.
As to `COCCc1ccc(Cl)c(CN(CC2CC2)C(=O)[C@@H](CN)Cc2ccc(OCCOc3c(Cl)cc(C)cc3Cl)cc2)c1`, on CYP3A4 [1], the IC50 shift came to 100.
Same read-out and setting: next, `COCCCc1cc(CN(C(=O)[C@@H](CN)Cc2ccc(OCCOc3c(Cl)cc(C)cc3Cl)cc2)C2CC2)c(Cl)c[n+]1[O-]`: 70; `CC(=O)N(C)Cc1ccc(Cl)c(CN(C(=O)[C@@H](CN)Cc2ccc(OCCOc3c(Cl)cc(C)cc3Cl)cc2)C2CC2)c1`: 35; `Cc1cc(Cl)c(OCCOc2ccc(C[C@H](CN)C(=O)N(Cc3cc(CCCC#N)cc4cccnc34)C3CC3)cc2)c(Cl)c1`: 140.
On the same count and under the same terms, next, `COCCCc1cc(CN(C(=O)[C@@H](CN)Cc2ccc(OCCOc3c(Cl)cc(C)cc3Cl)cc2)C2CC2)c2ccccc2n1`: 120; `COCCCc1cc(CN(C(=O)[C@@H](CN)Cc2ccc(OCCOc3c(Cl)cc(C)cc3Cl)cc2)C2CC2)cc(OCCN2CCOCC2)c1`: below 1; `COCCc1ccc(Cl)c(CN(CC2CCC2)C(=O)[C@@H](CN)Cc2ccc(OCCOc3c(Cl)cc(C)cc3Cl)cc2)c1`: 130.
Still for that read-out and setting: the same measure for `COCCc1ccc(Cl)c(CN(C(=O)[C@H](Cc2ccc(OCCOc3c(Cl)cc(C)cc3Cl)cc2)C(N)=O)C2CC2)c1`: 55; for `COCCc1ccc(Cl)c(CN(C)C(=O)[C@@H](CN)Cc2ccc(OCCOc3c(Cl)cc(C)cc3Cl)cc2)c1`: 40.
As for `COCCCc1cc(CN(C(=O)[C@@H](CN)Cc2ccc(OCCOc3c(Cl)cc(C)cc3Cl)cc2)C2CC2)c(Cl)cn1`, the IC50 shift on CYP3A4 [1] came to 90.
Take `COCCc1ccc(Cl)c(CN(C(=O)[C@@H](CN)Cc2ccc(OCCOc3c(Cl)cc(C)cc3Cl)cc2)C2CCC2)c1`: at CYP3A4 [1], the IC50 shift was 180.
Consider `COCCc1ccc(Cl)c(C[C@@H](C[C@@H](CN)Cc2ccc(OCCOc3c(Cl)cc(C)cc3Cl)cc2)C2CC2)c1`, for which, on CYP3A4 [1], the IC50 shift was found to be 1.7.
Same read-out and setting: the same measure for `COCCc1ccc(Cl)c(CN(C(=O)[C@@H](CN)Cc2ccccc2)C2CC2)c1`: 120; for `COCCc1ccc(Cl)c(CN(C(=O)[C@@H](CN)Cc2ccc(OCCOc3c(Cl)cc(C)cc3Cl)cc2)C2CC2)c1`: 110.

Source of the values: ChEMBL document CHEMBL1221273, “Addressing time-dependent CYP 3A4 inhibition observed in a novel series of substituted amino propanamide renin inhibitors, a case study” (Bioorg Med Chem Lett, 2010).
